Here are results for 6 compounds from ChEMBL document CHEMBL1154901, “Quassidines A-D, bis-beta-carboline alkaloids from the stems of Picrasma quassioides” (J Nat Prod, 2010).

For data set [1], the system named is RAW264.7. Briefly: Antiinflammatory activity in mouse RAW264.7 cells assessed as inhibition of LPS-induced TNFalpha production by ELISA. Type of data set: functional, cell-based. Put shortly:
(§1)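 RAW 264.7 cells in RPMI 1640, seeded at 5 × 10^5 cells/mL and cultured 1 h. Compound in DMSO was co-added with LPS (final 1 µg/mL). After 6 h culture, supernatant TNF-α and IL-6 were quantified with mouse ELISA kits. LPS-only and DMSO-only (no LPS) wells served as references.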
(In an ELISA, binding on a coated surface is turned into a signal by an enzyme label.)

Data set [2] concerns RAW264.7. Briefly: Antiinflammatory activity in mouse RAW264.7 assessed as inhibition LPS-induced nitric oxide production cells after 24 hrs. Type of data set: functional, cell-based. The note with it: RAW264.7, 24 h. The essentials:
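RAW 264.7 cells in RPMI 1640 with 10% heat-inactivated FBS, seeded at 5 × 10^5 cells/mL and cultured 1 h. Compound in DMSO was added at various concentrations together with LPS (final 1 µg/mL), then incubated 24 h. Supernatant nitrite was measured with Griess reagent (1% sulfanilamide in 5% H3PO4 plus 0.1% naphthylethylene diamine) at 540 nm. Inhibitory rate versus LPS-only wells.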

For data set [3], the system named is RAW264.7. As to the kind of experiment: Antiinflammatory activity in mouse RAW264.7 cells assessed as inhibition of LPS-induced IL-6 production by ELISA. Type of data set: functional, cell-based. Put shortly: as §1
For data set [4], the system named is RAW264.7. Briefly: Cytotoxicity against mouse RAW264.7 cells after 24 hrs by MTT assay. Type of data set: cell-based. The note with it: raw264.7, 24 h. The essentials: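 RAW 264.7 macrophages seeded at 5 × 10^5 cells/mL in RPMI 1640 with 10% FBS. Compound in DMSO was added with LPS 1 µg/mL. Viability was read by MTT mitochondrial reduction colorimetric assay after 24 h exposure.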
A general note: Formazan colour is commonly taken as a measure of viable cells.

By IC50 is commonly meant the concentration that inhibits the measured activity by half. `C[C@]12CCC(=O)C=C1CC[C@@H]1[C@@H]2[C@@H](O)C[C@@]2(C)[C@H]1CC[C@]2(O)C(=O)CO` [HYDROCORTISONE]: the IC50 in the data set with RAW264.7 [1] turned out to be 85.6 µM.

For `COc1cccc2c1[nH]c1c(CCC(OC)C(=O)c3nccc4c3[nH]c3ccccc34)ncc(OC)c12` (configuration not stated) [PICRASIDINE C], the IC50 with RAW264.7 [2] was 89.9 µM; in the data set with RAW264.7 [1] it was > 100 µM; in the data set with RAW264.7 [3], > 100 µM.

On to `COc1cccc2c1[nH]c1c([C@@H]3CC[C@H]3c3ncc(OC)c4c3[nH]c3ccccc34)ncc(OC)c12` [QUASSIDINE A], for which the results for the IC50 with RAW264.7 [2], with RAW264.7 [1] and with RAW264.7 [3] were 89.4 µM, 88.4 µM and > 100 µM, respectively.

`COc1cccc2c1[nH]c1c(CCC(O)c3nccc4c3[nH]c3ccccc34)ncc(OC)c12` (configuration not stated) [QUASSIDINE B]: the Activity result in the data set with RAW264.7 [4] is “Toxic”.

`COc1cnc(CCC(O)c2nccc3c2[nH]c2ccccc23)c2[nH]c3ccccc3c12` (configuration not stated) [QUASSIDINE C]: the Activity result in the data set with RAW264.7 [4] is recorded as “Toxic”.

Regarding `COc1cccc2c1[nH]c1c(CCC(OC)c3nccc4c3[nH]c3ccccc34)ncc(OC)c12` (configuration not stated) [QUASSIDINE D], the IC50 in the data set with RAW264.7 [2], in the data set on RAW264.7 [1] and in the data set with RAW264.7 [3] was > 100 µM each time.
